Results gathered from unrelated publications.
Protocols differ between the studies behind these lines.

CC(C)C[C@@H]1CCO[C@@H]2[C@H](CN[C@@H]2C(=O)N[C@H]2[C@H]3O[C@H](SCC/C=C\[C@H]2C)[C@H](O)[C@@H](O)[C@H]3O)C1
half-life (mouse, plasma; intravenous, 3 mg/kg, single dose): 280 min

NCc1ccc(-c2nn(Cc3ccncc3)c3ccccc23)o1
half-life (male CD-1 mouse, plasma; intraperitoneal, 30 mg/kg): 341 min

CN(C)C(=O)c1cc2cnc(Nc3ccc(-c4ccc5c(=O)cc(N6CCOCC6)oc5c4)cc3)nc2n1C1CCCC1
half-life (BALB/c mouse, plasma; oral, 20 mg/kg): 198 min

Cc1ncsc1-c1ccc([C@H](C)NC(=O)[C@@H]2C[C@@H](O)CN2C(=O)[C@@H](NC(=O)CCCCCCCCC(=O)N2CCC(n3cc(-c4ccc5c(c4)CCN5C(=O)Cc4cccc(OC(F)(F)F)c4)c4c(N)ncnc43)CC2)C(C)(C)C)cc1
half-life (male C57BL/6 mouse, plasma; intravenous, 1 mg/kg): 186 min

Cc1ccc(CCC(=O)Nc2nnc(S(N)(=O)=O)s2)cc1
half-life (male BALB/c mouse, plasma; oral, 20 mg/kg): 278 min

OCc1ccc(-c2nn(Cc3ccccc3)c3ccccc23)o1
half-life (male CD-1 mouse, plasma; intravenous, 5 mg/kg): 83.4 min

Cc1ccc(N(c2ccc(NC(=O)CN(C)c3ccccc3N3CCCC3=O)cc2)C(C)C)cc1
half-life (male CD-1 mouse, plasma; oral, 20 mg/kg): 88.8 min

COC1=CC(c2ccc[nH]2)=N/C1=C\c1cc(Cc2ccc(OC(F)(F)F)cc2)c(C)[nH]1.Cl
half-life (male CD-1 mouse, liver; oral, 40 mg/kg, single dose): 3500 min

CC1(CNc2nc(-c3cccs3)nc(Cl)c2-c2c(F)cc(N)cc2F)COC1
half-life (mouse, plasma; intraperitoneal, 2.5 mg/kg): 90.6 min

NCc1cc2c(cc1F)C(=O)N(C1CCC(=O)NC1=O)C2 (stereo not shown)
half-life (male CD-1 mouse, plasma; oral, 10 mg/kg): 138 min

COc1ccc(C[C@H](NC(=O)[C@H](C)NC(=O)CN2CCOCC2)C(=O)N[C@@H](Cc2ccccc2)C(=O)C2(C)CO2)cc1 (stereo in doubt)
half-life (mouse, plasma; intravenous, 20 mg/kg, single dose): 474 min

Cc1[nH]c(C)c(S(=O)(=O)Nc2ccc(C(F)(F)F)c(Cl)c2)c1C(=O)N1CCC(F)(F)C1
half-life (male CD-1 mouse, plasma; intraperitoneal, 40 mg/kg): 238 min

COC1=CC(c2ccc[nH]2)=N/C1=C\c1[nH]c(Cc2ccc(OC(F)(F)F)cc2)cc1Cc1ccc(OC(F)(F)F)cc1
half-life (male CD-1 mouse, liver; oral, 40 mg/kg, single dose): 457 min

O=C1CCC(N2Cc3cc(C4CCN(Cc5ccccc5)CC4)ccc3C2=O)C(=O)N1 (stereo not shown)
half-life (male CD-1 mouse, plasma; intravenous, 1 mg/kg): 197 min

Cc1cc(-c2ccnc3[nH]cc(F)c23)cc(F)c1[C@@]1(O)[C@H](C)CN(C(=O)CN)C[C@@H]1C
half-life (male CD-1 mouse, plasma; intravenous, 1 mg/kg): 540 min

Cc1ccc(OCC(=O)N[C@@H](Cc2c[nH]c3ccccc23)C(=O)OC(C)C)cc1
half-life (male Sprague-Dawley mouse, plasma; intravenous, 10 mg/kg): 132 min

NCc1ccc(-c2nn(Cc3ccccc3)c3ccccc23)o1
half-life (male CD-1 mouse, plasma; intraperitoneal, 30 mg/kg): 140 min

COCC(=O)N1CCc2[nH]c3c(Cl)c(Cl)ccc3c2[C@@H]1C
half-life (C57BL/6 mouse, blood; intravenous, 1 mg/kg): 39.2 min

Cc1cc(-c2ccnc3[nH]cc(F)c23)cc(F)c1[C@@]1(O)[C@H](C)CN(C2CCS(=O)(=O)CC2)C[C@@H]1C
half-life (male CD-1 mouse, plasma; intravenous, 1 mg/kg): 156 min

COc1cccc2c(N3CCC(CCP(=O)(O)O)CC3)ncnc12
half-life (female BALB/c mouse, serum; subcutaneous, 50 mg/kg, tumour-bearing): 102 min

Cc1ncsc1-c1ccc([C@H](CC(=O)N2CC3(C2)CN(c2ccc(C#Cc4ccc(C(=O)N5CCC(n6cc(-c7ccc8c(c7)CCN8C(=O)Cc7cccc(OC(F)(F)F)c7)c7c(N)ncnc76)CC5)cc4)cn2)C3)NC(=O)[C@@H]2C[C@@H](O)CN2C(=O)[C@@H](NC(=O)C2(F)CC2)C(C)(C)C)cc1
half-life (male C57BL/6 mouse, plasma; intravenous, 1 mg/kg): 354 min

Cc1ccc2c(c1)C(=O)[C@]1(O)CCN(c3ccc4nc(C)ccc4c3)C1=N2.Cl
half-life (mouse, brain; subcutaneous, 5 mg/kg): 630 min
